From ChEMBL document CHEMBL4316597, “Design, Synthesis, and Biological Evaluation of Itaconic Acid Derivatives as Potential Anti-Influenza Agents” (J Med Chem, 2019)

Experiments:
Influenza A virus = assay: Antiviral activity against Influenza A virus (A/WSN/33) infected in MDCK cells assessed as reduction in virus-induced cytopathic effect after 72 hrs by crystal violet-staining based assay; type: functional, organism-based; conditions: A/WSN/1933(H1N1)
Method in brief: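 Cells seeded at 2 × 10^4/well in E10 (DMEM, 10% FBS), 16–24 h at 37 °C/5% CO2, washed with DPBS, then infected at nine-fold TCID50 with or without serial compound concentrations. Influenza is run in MDCK and enterovirus/rhinovirus in RD. Incubated 72 h, fixed in 4% paraformaldehyde, stained with 0.1% crystal violet, and read for cell density. EC50 = 50% CPE inhibition by Reed–Muench; mean ± S.D. of at least three runs.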

[1] = Cytotoxicity against MDCK cells assessed as cell death after 72 hrs by MTT assay; type: cell-based, Canis lupus familiaris; conditions: dog
Method in brief: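 MDCK or RD cells at 2 × 10^4/well in E10, overnight at 37 °C/5% CO2, DPBS wash, then exposed to graded compound concentrations for 72 h. MTT added for 3 h, formazan dissolved in DMSO, absorbance read at 570 nm. CC50 (50% cell death) by Reed–Muench.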

[2] = Selectivity ratio of CC50 for MDCK cells to EC50 for Influenza A virus (A/WSN/33); type: toxicity; conditions: dog, read-out: Ratio CC50/EC50
Method in brief: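 SI is calculated as CC50 (MDCK, 72 h MTT) divided by EC50 (72 h crystal-violet CPE assay in MDCK).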

SMILES | EC50 (Influenza A virus) | CC50 at 72 h [1] | selectivity ratio [2]
C=C(CC(=O)Nc1cc(C(F)(F)F)ccc1F)C(=O)Nc1cc(C(F)(F)F)ccc1F | 0.11 µM | 15 µM | 136
C=C(CC(=O)Nc1ccc(F)cc1C(F)(F)F)C(=O)Nc1ccc(F)cc1C(F)(F)F | > 50 µM | > 110 µM | 
C=C(CC(=O)Nc1ccc(Cl)cc1F)C(=O)O | > 50 µM | > 110 µM | 
C=C(CC(=O)Nc1cc(Cl)ccc1F)C(=O)O | > 50 µM | > 110 µM | 
C=C(CC(=O)NCc1cc(F)ccc1F)C(=O)NCc1cc(F)ccc1F | > 50 µM | > 110 µM | 
C=C(CC(=O)Nc1ccc(Cl)cc1F)C(=O)Nc1ccc(Cl)cc1F | 0.67 µM | > 110 µM | > 164
C=C(CC(=O)Nc1ccc(Br)cc1F)C(=O)Nc1ccc(Br)cc1F | 0.99 µM | > 110 µM | > 111
C=C(CC(=O)Nc1cc(C(F)(F)F)ccc1F)C(=O)O | > 50 µM | > 110 µM | 
C=C(CC(=O)Nc1cc(OC)ccc1F)C(=O)Nc1cc(OC)ccc1F | 0.48 µM | > 110 µM | > 229
C=C(CC(=O)Nc1ccc(F)cc1Br)C(=O)Nc1ccc(F)cc1Br | 2.59 µM | > 110 µM | > 42
C=C(CC(=O)Nc1ccccc1C(F)(F)F)C(=O)Nc1ccccc1C(F)(F)F | > 50 µM | > 110 µM | 
C=C(CC(=O)Nc1cc(F)ccc1F)C(=O)O | > 50 µM | > 110 µM | 
C=C(CC(=O)Nc1cccc(C(F)(F)F)c1)C(=O)O | > 50 µM | > 110 µM | 
